The test system of data set [1] is A549. The data set is described as follows: Induction of apoptosis in human A549 cells assessed as early apoptotic cells at 10 uM after 36 hrs by Annexin V-FITC/propidium iodide staining based FACS analysis (reference value: 0.29%). The class given is functional. An outline of the steps: (§1)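 A549 cells seeded at 2 × 10⁵ per well, incubated overnight, then treated at 0, 5 or 10 µM. The legend gives 36 or 48 h; the methods section states 24 h. Annexin V-FITC/PI kit staining followed by flow cytometry. Early and late apoptotic cells expressed as cumulative percentage relative to control.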

Data set [2] concerns A549. The data set is described as follows: Cellular uptake in human A549 cells at 1 to 5 uM after 4 hrs by FACS analysis. The class given is ADME, cell-based. Particulars: a549, 4 h. An outline of the steps: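 A549 cells treated with 1 or 5 µM for 4 h; 8 and 16 h also examined. Cells trypsinized, pelleted, resuspended in PBS and analysed at once by FACS. Intrinsic compound fluorescence read with 400 nm excitation, at least 10000 cells per sample.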
Background: Flow cytometry measures light scatter and fluorescence of single cells or particles in a stream.

The subject of data set [3] is A549. Briefly: Cell cycle arrest in human A549 cells assessed as accumulation at G2/M phase at 5 uM after 36 hrs by propidium iodide staining based flow cytometry (reference value: 7.62%). The class given is functional.
Data set [4] relates to A549. Briefly: Induction of apoptosis in human A549 cells assessed as early apoptotic cells at 10 uM after 48 hrs by Annexin V-FITC/propidium iodide staining based FACS analysis (reference value: 0.94%). The class given is functional. An outline of the steps: as §1
Data set [5] deals with Calf thymus DNA. Briefly: Binding affinity to calf thymus DNA assessed as bathochromic shift at 10 uM after 5 mins by UV-vis spectrophotometry. To be noted: Bos taurus. The class given is nucleic-acid assay. An outline of the steps: (§2)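 ctDNA at 0-44 µM is added to compound at 10 µM final in Tris-HCl buffer (pH 7.4). UV-vis absorption spectra are recorded after 5 min standing. The binding constant K_b is taken from a plot of absorption data against DNA concentration.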

The subject of data set [6] is A549. Briefly: Induction of apoptosis in human A549 cells assessed as increase in expression of cleaved caspase 3 at 1 to 2.5 uM after 48 hrs by Western blot analysis. The data set is classed as functional, cell-based. In short, it runs like this: (§3)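 A549 cells grown to 80% confluency, treated with graded concentrations for 48 h, then lysed in Tris-HCl/NaCl/Triton X-100 buffer with protease inhibitors. 40 µg protein resolved on 12 or 15% SDS-PAGE and blotted to PVDF. Primary antibodies used at 1:1000 for 6-8 h, HRP anti-rabbit at 1:2000 for 2 h, ECL detection, β-actin as loading control.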

Data set [7] concerns Calf thymus DNA. The data set is described as follows: Binding affinity to calf thymus DNA at 10 uM spectrofluorimetric analysis. The class given is nucleic-acid assay. To be noted: Bos taurus. In short, it runs like this:
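Compound at 10 µM final in 10 mM Tris-HCl, pH 7.4, titrated with ctDNA at 0-64 µM final. Emission recorded 420-750 nm with excitation at 400 nm using a xenon arc lamp source. Quenching constant K derived by Stern-Volmer fit, F₀/F = 1 + K[Q], where [Q] is the DNA concentration.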

For data set [8], the system named is A549. The data set is described as follows: Cell cycle arrest in human A549 cells assessed as accumulation at S phase at 0.5 uM after 36 hrs by propidium iodide staining based flow cytometry (reference value: 30.73%). The data set is classed as functional.
For data set [9], the system named is A549. The data set is described as follows: Induction of apoptosis in human A549 cells assessed as late apoptotic cells at 5 uM after 48 hrs by Annexin V-FITC/propidium iodide staining based FACS analysis (reference value: 0.62%). The class given is functional. An outline of the steps: as §1
For data set [10], the target named is T1, DNA topoisomerase 1 (Homo sapiens) (UniProt P11387).
T1 sequence (whole entry): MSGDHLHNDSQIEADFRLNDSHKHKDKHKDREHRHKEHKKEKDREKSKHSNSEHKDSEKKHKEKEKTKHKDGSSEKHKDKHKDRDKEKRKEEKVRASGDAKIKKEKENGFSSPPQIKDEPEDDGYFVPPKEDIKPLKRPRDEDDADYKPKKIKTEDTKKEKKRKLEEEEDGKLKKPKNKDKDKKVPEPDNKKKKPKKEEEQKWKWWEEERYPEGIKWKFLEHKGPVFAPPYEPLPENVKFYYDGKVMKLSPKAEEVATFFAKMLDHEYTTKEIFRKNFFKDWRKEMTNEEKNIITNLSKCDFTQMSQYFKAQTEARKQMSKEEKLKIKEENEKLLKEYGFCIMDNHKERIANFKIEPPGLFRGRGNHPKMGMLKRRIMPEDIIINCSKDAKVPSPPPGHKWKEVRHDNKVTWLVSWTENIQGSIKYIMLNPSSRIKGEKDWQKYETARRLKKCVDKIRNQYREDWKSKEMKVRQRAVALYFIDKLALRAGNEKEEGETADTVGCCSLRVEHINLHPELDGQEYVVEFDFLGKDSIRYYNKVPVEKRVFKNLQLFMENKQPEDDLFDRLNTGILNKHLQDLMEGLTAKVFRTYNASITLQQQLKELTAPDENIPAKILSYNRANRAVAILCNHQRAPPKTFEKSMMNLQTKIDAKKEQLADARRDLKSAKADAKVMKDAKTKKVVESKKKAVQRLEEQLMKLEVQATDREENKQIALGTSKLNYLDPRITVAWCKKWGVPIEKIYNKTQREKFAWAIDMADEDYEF
Briefly: Inhibition of human topoisomerase 1 assessed as reduction in enzyme-mediated relaxation of supercoiled pBR322 DNA at 50 to 100 uM after 10 to 15 mins by agarose gel electrophoresis. In short, it runs like this:
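Relaxation of 500 ng supercoiled pBR322 by 1 unit human Topo I or Topo IIα, with or without compound, in 20 µL reaction buffer at 37 °C for 10-15 min. Reactions stopped with loading buffer, run on 0.8% agarose in TAE at 80 V for 30 min. Gels stained with ethidium bromide 2.5 µg/mL and viewed under UV.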

For a further data set, the system named is CCRF-CEM. The data set is described as follows: Antiproliferative activity against human CCRF-CEM cells after 48 hrs by MTT assay. The data set is classed as functional, cell-based. An outline of the steps:
(§4)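 MTT assay: cells seeded at 4-8 × 10³ per well, incubated overnight at 37 °C in 5% CO₂, then given fresh medium with graded compound concentrations or equal DMSO for 48 h. MTT (5 mg/mL solution) added for a further 4 h, formazan dissolved in DMSO, absorbance read at 490 nm. Six cancer cell lines tested.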
On the technique in general: Tetrazolium assays rely on reduction of a dye to a coloured formazan, in cell work by metabolically active cells.

Data set [11] deals with A549. The data set is described as follows: Cell cycle arrest in human A549 cells assessed as accumulation at G2/M phase after 36 hrs by propidium iodide staining based flow cytometry. The data set is classed as functional.
The test system of data set [12] is A549. The data set is described as follows: Cell cycle arrest in human A549 cells assessed as accumulation at S phase at 5 uM after 36 hrs by propidium iodide staining based flow cytometry (reference value: 30.73%). The data set is classed as functional.
Another data set concerns HeLa. The data set is described as follows: Antiproliferative activity against human HeLa cells after 48 hrs by MTT assay. The class given is functional, cell-based. In short, it runs like this:
as §4

Data set [13] concerns A549. The data set is described as follows: Cell cycle arrest in human A549 cells assessed as accumulation at G2/M phase at 0.5 uM after 36 hrs by propidium iodide staining based flow cytometry (reference value: 7.62%). The class given is functional.
For data set [14], the system named is A549. Briefly: Antiproliferative activity against human A549 cells after 48 hrs by MTT assay. The data set is classed as functional, cell-based. To be noted: A549, 48 h. In short, it runs like this: as §4
Data set [15] concerns Calf thymus DNA. The data set is described as follows: Binding affinity to calf thymus DNA assessed as hypochromicity change at 10 uM after 5 mins by UV-vis spectrophotometry relative to control. The class given is nucleic-acid assay. To be noted: Bos taurus. In short, it runs like this:
as §2

Data set [16] relates to A549. Briefly: Induction of DNA damage in human A549 cells assessed as increase in gamma-H2AX expression at 1 to 2.5 uM after 48 hrs by Western blot analysis. The data set is classed as cell-based. An outline of the steps: as §3
In general terms: In western blotting, separated proteins are transferred to a membrane and probed.

In data set [17] the test system is A549. The data set is described as follows: Induction of apoptosis in human A549 cells assessed as late apoptotic cells at 5 uM after 36 hrs by Annexin V-FITC/propidium iodide staining based FACS analysis (reference value: 0.29%). The class given is functional. An outline of the steps:
as §1

Activity calls are given as the source filed them. No cut-off for these calls is given here.

`COc1ccc(CNc2c3ccc(Cl)cc3nc3ccc(OC)cc23)cc1`: the Activity in the data set on A549 [1] came out at 3.24%; with A549 [3], 16.52%; in the data set on A549 [4], 8.8%; in the data set with Calf thymus DNA [5], 10 nm; with A549 [8] it was 30.4%; with A549 [9], 21.23%. Further, the Activity result was “Dose-dependent effect” in the data set with A549 [11]; 21.45% in the data set with A549 [12]; 8.12% with A549 [13]; 60% in the data set with Calf thymus DNA [15]; 10.47% in the data set with A549 [17]. Also, the Drug uptake entry in the data set with A549 [2] is listed as “Active”. Further, the outcome in the data set with A549 [6] and with A549 [16] was Active. In the data set with Calf thymus DNA [7], this compound gave a KSV of 1.02 ×10⁵ /M. Moreover, the inhibition entry in data set [10] was “Active”. For the same compound, the IC50 (usually the concentration that gives 50% inhibition) is 2540 nM in the data set with CCRF-CEM, 1700 nM in the data set with HeLa and 610 nM with A549 [14].

Source of the values: ChEMBL document CHEMBL3792296, “Synthesis and antiproliferative activity of 9-benzylamino-6-chloro-2-methoxy-acridine derivatives as potent DNA-binding ligands and topoisomerase II inhibitors” (Eur J Med Chem, 2016).
